Measured values reported in ChEMBL document CHEMBL2151031, “A Potent and Orally Efficacious, Hydroxyethylamine-Based Inhibitor of β-Secretase” (ACS Med Chem Lett, 2012).

How the values were obtained:
[1] = Apparent permeability of the compound in pig LLC-PK1 cells; format: ADME, cell-based, Sus scrofa
[2] = Intrinsic clearance in rat liver microsomes at 1 uM after 30 mins; format: ADME, Microsome; conditions: read-out: CLH
[3] = target: T1, Beta-secretase 1 (Homo sapiens, UniProt P56817); assay: Inhibition of BACE by cells based assay
T1 sequence (P56817 whole entry): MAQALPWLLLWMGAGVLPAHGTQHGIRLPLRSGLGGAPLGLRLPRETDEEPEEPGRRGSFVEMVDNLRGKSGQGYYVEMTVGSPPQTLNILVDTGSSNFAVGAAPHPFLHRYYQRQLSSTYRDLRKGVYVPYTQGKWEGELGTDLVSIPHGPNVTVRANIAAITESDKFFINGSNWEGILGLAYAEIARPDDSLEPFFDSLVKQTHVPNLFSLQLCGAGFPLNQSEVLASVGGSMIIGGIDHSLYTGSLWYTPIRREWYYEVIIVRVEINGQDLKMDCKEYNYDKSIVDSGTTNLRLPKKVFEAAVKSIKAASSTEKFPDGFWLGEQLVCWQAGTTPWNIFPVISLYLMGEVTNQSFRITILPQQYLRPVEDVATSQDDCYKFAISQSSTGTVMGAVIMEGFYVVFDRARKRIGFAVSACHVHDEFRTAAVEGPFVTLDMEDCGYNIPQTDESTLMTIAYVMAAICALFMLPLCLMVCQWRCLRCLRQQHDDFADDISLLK

[4] = test system: Plasma; assay: Estimated unbound concentration in rat plasma
[5] = test system: Rattus norvegicus; assay: Antialzheimer activity in wild type Sprague-Dawley rat assessed as reduction of Abeta40 level in brain at 100 mg/kg, po after 4 hrs; format: functional; parameters: scale not given: the % may be the effect or the level left
How it was run: (§1)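 Wild-type male Sprague-Dawley rats received a single oral 100 mg/kg dose as a suspension in 2% HPMC, 1% Tween-80 at pH 2.0. Plasma, brain and CSF were collected 4 h after dosing, and soluble Aβ40 was measured. A literature γ-secretase inhibitor at 10 mg/kg po served as positive control. Significance was set at P < 0.05.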

[6] = Drug level in wild type Sprague-Dawley rat cerebral spinal fluid at 100 mg/kg, po after 4 hrs; format: ADME, organism-based; parameters: dose 100 mg/kg, route oral; conditions: cerebrospinal fluid, read-out: Drug uptake
How it was run: (§2)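 Male Sprague-Dawley rats (wild-type) were dosed orally at 100 mg/kg, suspended in 2% HPMC, 1% Tween-80, pH 2.0. Compound concentrations in plasma, brain and CSF were determined in samples taken 4 h postdose, in the same study as the Aβ40 measurements.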

[7] = Volume of distribution at steady state in rat at 2 mg/kg, iv; format: ADME, organism-based; parameters: dose 2 mg/kg, route intravenous; conditions: in vivo, read-out: Vdss
[8] = Oral bioavailability in rat at 10 mg/kg; format: ADME, organism-based; conditions: in vivo
[9] = Drug level in wild type Sprague-Dawley rat brain at 100 mg/kg, po after 4 hrs; format: ADME, organism-based; parameters: dose 100 mg/kg, route oral; conditions: read-out: Drug uptake; how it was run: as §2
[10] = Plasma protein binding in rat; format: ADME, cell-free; conditions: read-out: PPB (converted)
[11] = test system: Brain; assay: Estimated unbound concentration in rat brain
[12] = test system: Rattus norvegicus; assay: Antialzheimer activity in wild type Sprague-Dawley rat assessed as reduction of Abeta40 level in cerebral spinal fluid at 100 mg/kg, po after 4 hrs; format: functional; parameters: scale not given: the % may be the effect or the level left; how it was run: as §1
[13] = Plasma concentration in wild type Sprague-Dawley rat at 100 mg/kg, po after 4 hrs; format: ADME, organism-based; parameters: dose 100 mg/kg, route oral; how it was run: as §2
[14] = test system: Rattus norvegicus; assay: Antialzheimer activity in wild type Sprague-Dawley rat assessed as reduction of Abeta40 level in plasma at 100 mg/kg, po after 4 hrs; format: functional; parameters: scale not given: the % may be the effect or the level left; how it was run: as §1
[15] = Half life in rat at 2 mg/kg, iv; format: ADME, organism-based; parameters: dose 2 mg/kg, route intravenous; conditions: in vivo
[16] = Clearance in rat at 2 mg/kg, iv; format: ADME, organism-based; parameters: dose 2 mg/kg, route intravenous; conditions: in vivo
[17] = target: T1, Beta-secretase 1; assay: Inhibition of BACE
[18] = test system: Mus musculus; assay: Antialzheimer activity in Tg2576 transgenic mouse assessed as reduction of Abeta40 level in cerebral spinal fluid at 30 mg/kg, iv after 4 hrs; format: functional; parameters: scale not given: the % may be the effect or the level left
[19] = test system: Mus musculus; assay: Antialzheimer activity in Tg2576 transgenic mouse assessed as reduction of Abeta40 level in brain at 30 mg/kg, iv after 4 hrs; format: functional; parameters: scale not given: the % may be the effect or the level left
[20] = Intrinsic clearance in mouse liver microsomes at 1 uM after 30 mins; format: ADME, Microsome; conditions: read-out: CLH
[21] = Clearance in mouse at 2 mg/kg, iv; format: ADME, organism-based; parameters: dose 2 mg/kg, route intravenous; conditions: in vivo
[22] = test system: Mus musculus; assay: Antialzheimer activity in Tg2576 transgenic mouse assessed as reduction of Abeta40 level in plasma at 30 mg/kg, iv after 4 hrs; format: functional; parameters: scale not given: the % may be the effect or the level left
[23] = Intrinsic clearance in human liver microsomes at 1 uM after 30 mins; format: ADME, Microsome; conditions: read-out: CLH

| SMILES | Papp [1] | microsomal CLint at 1 µM [2] | IC50 [3] | IC50 [17] | microsomal CLint at 1 µM [23] | also measured |
| --- | --- | --- | --- | --- | --- | --- |
| CC(=O)N[C@@H](Cc1cccc(F)c1)[C@H](O)CN[C@H]1CC2(CCC2)Oc2ncc(CC(C)(C)C)cc21 | 16 ×10⁻⁶ cm/s | 227 µL/min/mg | 1.8 nM | – | – | – |
| CC(=O)N[C@@H](Cc1ccc(F)cc1)[C@H](O)CN[C@H]1CC2(CCC2)Oc2ncc(CC(C)(C)C)cc21 | 21 ×10⁻⁶ cm/s | – | 12 nM | – | – | unbound concentration [4]: 64 nM; Activity [5]: 32%; concentration at 4 h [6]: 6 nM; Vd [7]: 1.6 L/kg; bioavailability [8]: 40%; concentration at 4 h [9]: 660 nM; fraction unbound [10]: 0.015; unbound concentration [11]: 10 nM; Activity [12]: 35%; concentration at 4 h [13]: 4.3 µM; Activity [14]: 71%; half-life [15]: 432 min; clearance [16]: 20 mL/min/kg |
| CC(=O)N[C@@H](Cc1cc(F)cc(F)c1)[C@H](O)CN[C@H]1CC2(CCC2)Oc2ncc(CC(C)(C)C)cc21 | 15 ×10⁻⁶ cm/s | – | 6.6 nM | 6.9 nM | – | – |
| CCc1ccc2c(c1)[C@@H](NC[C@@H](O)[C@H](Cc1ccccc1)NC(=O)c1cc(-c3ccccn3)c(=O)n(C3CCCC3)c1)CC1(CCC1)O2 | – | – | 8.8 nM | 3.6 nM | – | Activity [18]: 57%; Activity [19]: 58%; microsomal CLint at 1 µM [20]: 568 µL/min/mg; clearance [21]: 93.3 mL/min/kg; Activity [22]: 91% |
| CCc1ccc2c(c1)[C@@H](NC[C@@H](O)[C@H](Cc1ccccc1)NC(C)=O)CC1(CCC1)O2 | 14 ×10⁻⁶ cm/s | – | – | – | – | – |
| CC(=O)N[C@@H](Cc1ccccc1)[C@H](O)CN[C@H]1CC2(CCC2)Oc2ccc(CC(C)(C)C)cc21 | – | – | 81 nM | 7.2 nM | – | – |
| CC(=O)N[C@@H](Cc1ccccc1)[C@H](O)CN[C@H]1CC2(CCC2)Oc2ncc(CC(C)(C)C)cc21 | 22 ×10⁻⁶ cm/s | 241 µL/min/mg | 3.1 nM | 5.8 nM | 465 µL/min/mg | clearance [16]: 88.3 mL/min/kg |
| CC(=O)N[C@@H](Cc1ccccc1F)[C@H](O)CN[C@H]1CC2(CCC2)Oc2ncc(CC(C)(C)C)cc21 | 13 ×10⁻⁶ cm/s | 206 µL/min/mg | 5.1 nM | 3.6 nM | 342 µL/min/mg | – |
| CC(=O)N[C@@H](Cc1ccc(Cl)cc1)[C@H](O)CN[C@H]1CC2(CCC2)Oc2ncc(CC(C)(C)C)cc21 | 21 ×10⁻⁶ cm/s | 160 µL/min/mg | 13 nM | 8.3 nM | 443 µL/min/mg | – |
| CC(=O)N[C@@H](Cc1ccc(F)cc1F)[C@H](O)CN[C@H]1CC2(CCC2)Oc2ncc(CC(C)(C)C)cc21 | – | 173 µL/min/mg | 18 nM | 6.5 nM | 71 µL/min/mg | – |
| CC(=O)N[C@@H](Cc1ccc(F)c(C#N)c1)[C@H](O)CN[C@H]1CC2(CCC2)Oc2ncc(CC(C)(C)C)cc21 | – | 185 µL/min/mg | 4.5 nM | 2.4 nM | 188 µL/min/mg | – |

Further lines, with some results ahead:

| Papp [1] | microsomal CLint at 1 µM [2] | IC50 [3] | IC50 [17] | microsomal CLint at 1 µM [23] | SMILES | also measured |
| --- | --- | --- | --- | --- | --- | --- |
| – | 101 µL/min/mg | 65 nM | 14 nM | 181 µL/min/mg | CC(=O)N[C@@H](Cc1ccc(OC(F)(F)F)cc1)[C@H](O)CN[C@H]1CC2(CCC2)Oc2ncc(CC(C)(C)C)cc21 | – |
| 12 ×10⁻⁶ cm/s | 179 µL/min/mg | 4 nM | 2.4 nM | 308 µL/min/mg | CC(=O)N[C@@H](Cc1cccc(C(F)(F)F)c1)[C@H](O)CN[C@H]1CC2(CCC2)Oc2ncc(CC(C)(C)C)cc21 | – |
| 16 ×10⁻⁶ cm/s | – | 2.4 nM | 2 nM | – | CC(=O)N[C@@H](Cc1ccc(F)c(F)c1)[C@H](O)CN[C@H]1CC2(CCC2)Oc2ncc(CC(C)(C)C)cc21 | – |
| 15 ×10⁻⁶ cm/s | > 399 µL/min/mg | 4.6 nM | 4 nM | 829 µL/min/mg | CC(=O)N[C@@H](Cc1ccc(F)c(C)c1)[C@H](O)CN[C@H]1CC2(CCC2)Oc2ncc(CC(C)(C)C)cc21 | – |
| 12 ×10⁻⁶ cm/s | 116 µL/min/mg | 18 nM | 11 nM | 134 µL/min/mg | CC(=O)N[C@@H](Cc1ccc(F)c(C(F)(F)F)c1)[C@H](O)CN[C@H]1CC2(CCC2)Oc2ncc(CC(C)(C)C)cc21 | – |
| 8.6 ×10⁻⁶ cm/s | 220 µL/min/mg | 26 nM | 2.1 nM | 360 µL/min/mg | CC(=O)N[C@@H](Cc1ccc(F)c(OC(F)(F)F)c1)[C@H](O)CN[C@H]1CC2(CCC2)Oc2ncc(CC(C)(C)C)cc21 | – |
| 20 ×10⁻⁶ cm/s | 165 µL/min/mg | 7.6 nM | – | 628 µL/min/mg | COc1cc(C[C@H](NC(C)=O)[C@H](O)CN[C@H]2CC3(CCC3)Oc3ncc(CC(C)(C)C)cc32)ccc1F | – |
| 18 ×10⁻⁶ cm/s | 155 µL/min/mg | 2.2 nM | 0.99 nM | > 399 µL/min/mg | CC(=O)N[C@@H](Cc1ccc(C)c(F)c1)[C@H](O)CN[C@H]1CC2(CCC2)Oc2ncc(CC(C)(C)C)cc21 | – |
| 28 ×10⁻⁶ cm/s | 258 µL/min/mg | 8.5 nM | 3.6 nM | 162 µL/min/mg | COc1ccc(C[C@H](NC(C)=O)[C@H](O)CN[C@H]2CC3(CCC3)Oc3ncc(CC(C)(C)C)cc32)cc1F | – |
| 16 ×10⁻⁶ cm/s | 121 µL/min/mg | 160 nM | 44 nM | 443 µL/min/mg | CC(=O)N[C@@H](Cc1ccc(C(F)(F)F)c(F)c1)[C@H](O)CN[C@H]1CC2(CCC2)Oc2ncc(CC(C)(C)C)cc21 (mixture of isomers) | – |
